Assay results from ChEMBL document CHEMBL5113451, “Discovery of 2-thiobenzimidazoles as noncovalent inhibitors of SARS-CoV-2 main protease” (Bioorg Med Chem Lett, 2022).

molecular target: T1, Replicase polyprotein 1ab (Severe acute respiratory syndrome coronavirus 2, UniProt P0DTD1); test: Inhibition of His6-tagged SARS-CoV-2 main protease expressed in Escherichia coli BL21 (DE3) using DABCYL-KTSAVLQ1SGFRKM-E(EDANS)-NH2 as substrate preincubated for 15 mins followed by substrate addition in presence of Triton-X by FRET analysis

First: O=C(CSc1nc2cc(Cl)ccc2n1Cc1ccccc1)N1CCNC1=O
Second: COCCn1c(C(=O)NCC(O)c2ccccc2)nc2ccccc2c1=O (configuration not stated)
The IC50 of the first is 2.2-fold lower: 24.2 µM for the first, 54 µM for the second. The first is the more potent here.

molecular target: T1, Replicase polyprotein 1ab; test: Inhibition of His6-tagged SARS-CoV-2 main protease expressed in Escherichia coli BL21 (DE3) using DABCYL-KTSAVLQ1SGFRKM-E(EDANS)-NH2 as substrate preincubated for 15 mins followed by substrate addition by FRET analysis
How it was run: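 Inhibitor preincubated 15 min at 30 °C, then dabcyl-edans substrate added. Fluorescence followed at 90 s intervals. […] Three independent experiments.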

First: CC(C)(C)c1ccc2c(c1)nc(SCC(=O)N1CCOC1=O)n2Cc1ccccc1
Second: O=C(CSc1nc2cc(Cl)ccc2n1Cc1ccccc1)N1CCOC1=O
The IC50 of the first is 1.8-fold lower: 35.1 µM for the first, 62.2 µM for the second.

Compared with `O=C1OCCN1C(=O)C(Cc1ccco1)Sc1nc2ccc(Cl)cc2n1Cc1ccccc1` (configuration not stated), `O=C1OCCN1C(=O)C(Cc1ccco1)Sc1nc2cc(Cl)ccc2n1Cc1ccccc1` (configuration not stated) is 3.6-fold lower in IC50: 52.9 µM for the first, 14.9 µM for the second.

`O=C(CSc1nc2cc(Cl)c(O)cc2n1Cc1ccccc1)N1CCOC1=O` and `O=C(CSc1nc2cc(Cl)c(Cl)cc2n1Cc1ccccc1)N1CCOC1=O` are within 1.5-fold of each other in IC50: 35.8 µM for the first, 29.5 µM for the second.

`Cc1ccc2c(c1)nc(SC(Cc1ccccc1)C(=O)N1CCNC1=O)n2Cc1ccccc1` (configuration not stated) and `O=C1NCCN1C(=O)C(Cc1ccccc1)Sc1nc2cc(Cl)ccc2n1Cc1ccccc1` (configuration not stated) are within 1.5-fold of each other in IC50: 32.4 µM for the first, 29.9 µM for the second.

`COc1cc2c(cc1Cl)nc(SC(Cc1ccco1)C(=O)N1CCOC1=O)n2Cc1ccccc1` (configuration not stated) and `O=C1OCCN1C(=O)C(Cc1ccco1)Sc1nc2cc(Cl)c(Cl)cc2n1Cc1ccccc1` (configuration not stated) are within 1.5-fold of each other in IC50: 27.7 µM for the first, 30.8 µM for the second.

`Cc1ccc2c(c1)nc(SC(Cc1ccccc1)C(=O)N1CCOC1=O)n2Cc1ccccc1` (configuration not stated) and `O=C1OCCN1C(=O)C(Cc1ccccc1)Sc1nc2cc(Cl)ccc2n1Cc1ccccc1` (configuration not stated) are within 1.5-fold of each other in IC50: 36.5 µM for the first, 26.7 µM for the second.

`COc1ccc2nc(SC(Cc3ccco3)C(=O)N3CCOC3=O)n(Cc3ccccc3)c2c1` (configuration not stated) and `O=C1OCCN1C(=O)C(Cc1ccco1)Sc1nc2ccc(O)cc2n1Cc1ccccc1` (configuration not stated) are within 1.5-fold of each other in IC50: 53.9 µM for the first, 55.8 µM for the second.

Compared with `O=C(CSc1nc2cc(Cl)ccc2n1Cc1ccccc1)N1CCNC1=O`, `COc1cc2c(cc1Cl)nc(SCC(=O)N1CCOC1=O)n2Cc1ccccc1` is 2.2-fold higher in IC50: 24.2 µM for the first, 52.5 µM for the second. The first is the more potent here.

Compared with `O=C1OCCN1C(=O)C(Cc1ccco1)Sc1nc2cc(Cl)c(O)cc2n1Cc1ccccc1` (configuration not stated), `CC(C)(C)c1ccc2c(c1)nc(SC(Cc1ccccc1)C(=O)N1CCOC1=O)n2Cc1ccccc1` (configuration not stated) is 1.6-fold lower in IC50: 46.1 µM for the first, 29.5 µM for the second.

molecular target: Replicase polyprotein 1ab (Severe acute respiratory syndrome coronavirus 2) (UniProt P0DTD1); test: Inhibition of His6-tagged SARS-CoV-2 main protease expressed in Escherichia coli BL21 (DE3) assessed as residual enzyme activity using DABCYL-KTSAVLQ1SGFRKM-E(EDANS)-NH2 as substrate at 50 uM preincubated for 15 mins followed by substrate addition by FRET analysis
How it was run: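 Compound at 50 µM preincubated 15 min at 30 °C before dabcyl-edans peptide added. Fluorescence read every 90 s for about 2.5 h, baseline subtracted.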

`O=C(CSc1nc2cc(Cl)ccc2n1Cc1ccccc1)N1CCNC1=O` and `COCCn1c(C(=O)NCC(O)c2ccccc2)nc2ccccc2c1=O` (configuration not stated) are the same in Activity: 50% for the first, 50% for the second.
